Activity calls are given as the source filed them. The calls are words filed in the database; no cut-off is given here.
Assays:
Homo sapiens = organism: Homo sapiens; experiment: Selectivity index, ratio of IC50 for BuChE in human serum to IC50 for AChE in human erythrocytes measured by DTNB reagent based Ellman's method; format: cell-based
[1] = molecular target: Acetylcholinesterase (Homo sapiens) (UniProt P22303); experiment: Inhibition of AChE in human erythrocytes assessed as inhibition of AChE-induced amyloid beta (1 to 42) aggregation by measuring reduced particle size at 10 uM measured after 48 hrs by Dynamic light scattering analysis; format: cell-based; conditions: Erythrocyte
Sequence of Acetylcholinesterase (Homo sapiens) (P22303 whole entry): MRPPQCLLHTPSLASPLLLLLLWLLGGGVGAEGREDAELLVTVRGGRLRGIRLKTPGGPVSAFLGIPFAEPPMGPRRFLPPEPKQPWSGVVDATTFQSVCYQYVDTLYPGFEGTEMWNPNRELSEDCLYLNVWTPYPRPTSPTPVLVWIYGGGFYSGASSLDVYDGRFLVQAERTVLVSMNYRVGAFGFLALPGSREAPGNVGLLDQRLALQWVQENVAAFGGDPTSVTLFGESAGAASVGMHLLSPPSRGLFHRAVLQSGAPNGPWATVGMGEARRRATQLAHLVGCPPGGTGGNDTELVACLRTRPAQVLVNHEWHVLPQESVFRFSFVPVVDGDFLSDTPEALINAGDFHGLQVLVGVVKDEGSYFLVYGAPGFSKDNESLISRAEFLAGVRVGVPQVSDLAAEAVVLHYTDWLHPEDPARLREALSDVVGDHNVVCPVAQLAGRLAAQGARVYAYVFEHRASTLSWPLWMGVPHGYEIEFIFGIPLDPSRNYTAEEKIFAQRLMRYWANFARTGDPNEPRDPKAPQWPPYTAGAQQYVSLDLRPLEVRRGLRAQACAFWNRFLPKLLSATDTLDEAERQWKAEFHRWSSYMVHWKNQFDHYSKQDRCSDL
Procedure, shortened: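 Aβ1-42 with AChE (10 unit/mL) incubated with compound at 10 μM in PBS pH 7.4, in the dark for 48 h at 37 °C. Particle size distribution then measured by dynamic light scattering.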

[2] = molecular target: Acetylcholinesterase (Homo sapiens) (UniProt P22303); experiment: Inhibition of AChE in human erythrocytes assessed as inhibition of AChE-induced amyloid beta(1 to 42) aggregation at Abeta42:compound concentration ratio of 10:10 measured after 48 hrs by thioflavin-T assay; format: cell-based; conditions: Erythrocyte
Procedure, shortened: (§1)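 Aβ1-42 (stock in 1% ammonium hydroxide; final 10 μM) plus human erythrocyte AChE. Incubated 48 h at 37 °C with or without compound (5, 10, 20 μM; DMSO stock diluted in PBS pH 7.4). Then diluted in 50 mM glycine-NaOH pH 8.0 containing 5 μM thioflavin T. Fluorescence normalised to control; three separate experiments.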

[3] = molecular target: Amyloid-beta precursor protein (Homo sapiens) (UniProt P05067); experiment: Inhibition of self-induced amyloid beta (1 to 42) (unknown origin) aggregation assessed as reduced particle size at 10 uM measured after 48 hrs by Dynamic light scattering analysis
Sequence of Amyloid-beta precursor protein (Homo sapiens) (P05067 whole entry): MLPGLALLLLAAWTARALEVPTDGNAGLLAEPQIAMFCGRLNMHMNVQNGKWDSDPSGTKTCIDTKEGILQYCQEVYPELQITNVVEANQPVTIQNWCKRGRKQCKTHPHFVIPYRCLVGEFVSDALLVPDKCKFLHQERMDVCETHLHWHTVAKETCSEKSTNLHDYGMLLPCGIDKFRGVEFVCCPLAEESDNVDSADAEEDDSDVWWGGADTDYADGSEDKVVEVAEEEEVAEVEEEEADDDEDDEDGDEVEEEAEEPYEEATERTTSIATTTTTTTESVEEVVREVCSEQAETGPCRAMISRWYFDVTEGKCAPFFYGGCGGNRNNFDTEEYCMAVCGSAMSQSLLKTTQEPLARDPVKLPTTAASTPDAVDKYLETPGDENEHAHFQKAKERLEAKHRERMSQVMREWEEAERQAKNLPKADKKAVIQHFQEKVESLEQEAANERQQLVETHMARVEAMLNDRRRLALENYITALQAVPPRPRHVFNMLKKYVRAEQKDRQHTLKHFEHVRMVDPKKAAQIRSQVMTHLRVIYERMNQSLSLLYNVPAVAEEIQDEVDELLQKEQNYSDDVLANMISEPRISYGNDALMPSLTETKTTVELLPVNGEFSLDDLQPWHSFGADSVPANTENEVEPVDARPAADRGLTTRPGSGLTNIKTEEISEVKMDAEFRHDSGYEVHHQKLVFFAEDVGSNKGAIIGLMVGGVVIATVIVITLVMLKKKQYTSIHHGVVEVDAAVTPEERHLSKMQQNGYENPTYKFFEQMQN
Procedure, shortened: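 Aβ1-42 stock (100 μM) in PBS pH 7.4, […], incubated with compound (10 μM) in the dark at 37 °C for 48 h. Particle size distribution then measured by dynamic light scattering.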

[4] = molecular target: Acetylcholinesterase (Homo sapiens) (UniProt P22303); experiment: Inhibition of AChE in human erythrocytes assessed as inhibition of AChE-induced amyloid beta(1 to 42) aggregation at Abeta42:compound concentration ratio of 10:20 measured after 48 hrs by thioflavin-T assay; format: cell-based; conditions: Erythrocyte; procedure, shortened: as §1
MC65 = experiment: Neuroprotective activity in human MC65 cells cultured in TC-deficient medium assessed as inhibition of TC-deficiency induced oxidative stress by measuring increase in cell viability at 1 to 80 uM measured after 12 hrs by MTT assay; format: functional, cell-based; conditions: dose 1-80 µM
Procedure, shortened: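 MC65 cells grown in MEM, PBS-washed and resuspended in MEM, then seeded at 5×10⁴ cells/well with or without TC. Compounds (80–1 μM) added to TC-free wells and incubated 12 h at 37 °C. MTT (5 mg/ml) added for a further 4 h; formazan dissolved in DMSO:H₂O 1:1 and read at 570 nm. Viability expressed as % of +TC control. Triplicate wells, three runs.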

[5] = molecular target: Amyloid-beta precursor protein (Homo sapiens) (UniProt P05067); experiment: Inhibition of amyloid beta (1 to 42) (unknown origin) aggregation at 22 uM measured after 24 hrs by Transmission electron microscopy method
Procedure, shortened: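 Aβ1-42 (44 μM) co-incubated with compound (22 μM) at 37 °C for 24 h. 10 μL aliquots placed on carbon-coated copper grids, stained with 1% uranyl acetate, blotted and dried 15 min at room temperature. Fibril morphology imaged by […]TEM. Controls were Aβ1-42 alone at 37 °C for 24 h and Aβ1-42 alone at 0 h.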

[6] = molecular target: Acetylcholinesterase (Homo sapiens) (UniProt P22303); experiment: Non-competitive inhibition of AChE in human erythrocytes assessed as ratio of Vmax to Km at 25 nM measured at 2 mins interval for 10 mins by Lineweaver-Burk plot analysis; format: cell-based; conditions: Erythrocyte
Procedure, shortened: (§2)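 Human AChE kinetics in the Ellman DTNB assay. Inhibitor at 25, 50 and 100 nM, each with six ATCI concentrations, against an inhibitor-free series. Activity read every 2 min over 10 min. Km and Vmax from Michaelis–Menten non-linear regression; mechanism from Lineweaver–Burk plots; Ki from Dixon plot over four inhibitor concentrations and from slope/intercept replots. Triplicate.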

[7] = molecular target: Acetylcholinesterase (Homo sapiens) (UniProt P22303); experiment: Non-competitive inhibition of AChE in human erythrocytes assessed as decrease in Vmax with constant Km measured at 2 mins interval for 10 mins by Lineweaver-Burk plot analysis; format: cell-based; conditions: Erythrocyte; procedure, shortened: as §2
[8] = molecular target: Acetylcholinesterase (Homo sapiens) (UniProt P22303); experiment: Non-competitive inhibition of AChE in human erythrocytes assessed as ratio of Vmax to Km at 50 nM measured at 2 mins interval for 10 mins by Lineweaver-Burk plot analysis; format: cell-based; conditions: Erythrocyte; procedure, shortened: as §2
[9] = molecular target: Acetylcholinesterase (Homo sapiens) (UniProt P22303); experiment: Non-competitive inhibition of AChE in human erythrocytes assessed as ratio of Vmax to Km at 100 nM measured at 2 mins interval for 10 mins by Lineweaver-Burk plot analysis; format: cell-based; conditions: Erythrocyte; procedure, shortened: as §2

SMILES | Ratio IC50 (Homo sapiens) | also measured
CCOC(=O)c1c(C)nc(N2CCN(S(=O)(=O)c3ccc(N)c(OC)c3)CC2)nc1-c1ccc(OC)cc1 | 0.36 | –
CCOC(=O)c1c(C)nc(N2CCN(S(=O)(=O)c3ccc(NC(C)=O)c(Cl)c3)CC2)nc1-c1ccc(OC)cc1 | 0.4 | –
CCOC(=O)c1c(C)nc(N2CCN(S(=O)(=O)c3ccc(N)cc3)CC2)nc1-c1ccc(OC)c(OC)c1 | 0.31 | –
CCOC(=O)c1c(C)nc(N2CCN(S(=O)(=O)c3ccc(NC(C)=O)c(Cl)c3)CC2)nc1-c1ccccc1 | 0.61 | –
CCOC(=O)c1c(C)nc(N2CCN(S(=O)(=O)c3ccc(NC(C)=O)cc3)CC2)nc1-c1ccc(OC)cc1 | 0.42 | –
CCOC(=O)c1c(C)nc(N2CCN(S(=O)(=O)c3ccc(NC(C)=O)c(F)c3)CC2)nc1-c1ccc(OC)c(OC)c1 | 0.41 | –
CCOC(=O)c1c(C)nc(N2CCN(S(=O)(=O)c3ccc(N)c(Cl)c3)CC2)nc1-c1ccc(OC)c(OC)c1 | 0.28 | inhibition [1]: Active; inhibition [2]: 22.2%; inhibition [3]: Active; inhibition [4]: 35.3%; Activity (MC65): Active; inhibition [5]: Active
CCOC(=O)c1c(C)nc(N2CCN(S(=O)(=O)c3ccc(NC(C)=O)c(OC)c3)CC2)nc1-c1ccc(OC)cc1 | 0.4 | –
CCOC(=O)c1c(C)nc(N2CCN(S(=O)(=O)c3ccc(N)c(F)c3)CC2)nc1-c1ccc(OC)c(OC)c1 | 0.37 | –
CCOC(=O)c1c(C)nc(N2CCN(S(=O)(=O)c3ccc(NC(C)=O)cc3)CC2)nc1-c1ccccc1 | 0.54 | –
CCOC(=O)c1c(C)nc(N2CCN(S(=O)(=O)c3ccc(N)c(OC)c3)CC2)nc1-c1ccccc1 | 0.29 | –
CCOC(=O)c1c(C)nc(N2CCN(S(=O)(=O)c3ccc(NC(C)=O)c(Cl)c3)CC2)nc1-c1ccc(OC)c(OC)c1 | 0.23 | Vmax/Km [6]: 0.094; inhibition [1]: Active; inhibition [7]: Active; inhibition [2]: 35.5%; Vmax/Km [8]: 0.076; inhibition [3]: Active; inhibition [4]: 51.3%; Vmax/Km [9]: 0.056; inhibition [5]: Active
CCOC(=O)c1c(C)nc(N2CCN(S(=O)(=O)c3ccc(NC(C)=O)c(F)c3)CC2)nc1-c1ccccc1 | 0.35 | –
CCOC(=O)c1c(C)nc(N2CCN(S(=O)(=O)c3ccc(NC(C)=O)c(OC)c3)CC2)nc1-c1ccc(OC)c(OC)c1 | 0.38 | –
CCOC(=O)c1c(C)nc(N2CCN(S(=O)(=O)c3ccc(NC(C)=O)c(OC)c3)CC2)nc1-c1ccccc1 | 0.42 | –
CCOC(=O)c1c(C)nc(N2CCN(S(=O)(=O)c3ccc(N)c(Cl)c3)CC2)nc1-c1ccccc1 | 0.57 | –
CCOC(=O)c1c(C)nc(N2CCN(S(=O)(=O)c3ccc(N)c(Cl)c3)CC2)nc1-c1ccc(OC)cc1 | 0.43 | –
CCOC(=O)c1c(C)nc(N2CCN(S(=O)(=O)c3ccc(N)c(F)c3)CC2)nc1-c1ccc(OC)cc1 | 0.64 | –
CCOC(=O)c1c(C)nc(N2CCN(S(=O)(=O)c3ccc(N)c(OC)c3)CC2)nc1-c1ccc(OC)c(OC)c1 | 0.4 | –
CCOC(=O)c1c(C)nc(N2CCN(S(=O)(=O)c3ccc(NC(C)=O)c(F)c3)CC2)nc1-c1ccc(OC)cc1 | 0.42 | –
CCOC(=O)c1c(C)nc(N2CCN(S(=O)(=O)c3ccc(N)cc3)CC2)nc1-c1ccc(OC)cc1 | 0.33 | –
CCOC(=O)c1c(C)nc(N2CCN(S(=O)(=O)c3ccc(NC(C)=O)cc3)CC2)nc1-c1ccc(OC)c(OC)c1 | 0.35 | –
